Active and inactive are the calls of the source. The rule behind the calls is not given here.
Key:
[1] = Solubility of compound in DMSO at 10 to 1000 ng/ml; format: physicochemical
[2] = Cytotoxicity against Balb/c mouse splenocytes assessed as reduction in cell proliferation up to 1000 ng/ml after 48 hrs by MTT assay; format: cell-based; conditions: splenocyte
In short: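 Splenocytes from BALB/c mice were exposed to glycolipid at up to 1000 ng/mL for 48 h. Proliferation was read by MTT relative to untreated cells.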

Mus musculus [3] = organism: Mus musculus; experiment: Binding affinity to CD1D in Balb/c mouse splenocytes assessed as increase in IL-2 production at 10 to 1000 ng/ml after 48 hrs by sandwich ELISA; format: cell-based
In short: (§1)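 Splenocytes isolated from BALB/c mice were cultured in vitro with glycolipid (dissolved in DMSO) at 10, 100 or 1000 ng/mL for 48 h. IL-2, IL-4 and IFN-γ in the culture were measured by ELISA.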

T-cell = experiment: Binding affinity to CD1D in Balb/c mouse splenocytes assessed as T cell stimulation by measuring increase in cytokine expression after 48 hrs by sandwich ELISA; format: cell-based; in short: as §1
Mus musculus [4] = organism: Mus musculus; experiment: Binding affinity to CD1D in Balb/c mouse splenocytes assessed as increase in IL-4 production at 10 to 1000 ng/ml after 48 hrs by sandwich ELISA; format: cell-based; in short: as §1
Mus musculus [5] = organism: Mus musculus; experiment: Binding affinity to CD1D in Balb/c mouse splenocytes assessed as increase in IFN-gamma production at 10 to 1000 ng/ml after 48 hrs by sandwich ELISA; format: cell-based; in short: as §1
Mus musculus [6] = organism: Mus musculus; experiment: Binding affinity to CD1D in Balb/c mouse splenocytes assessed as increase in IL-4 production at 1000 ng/ml at 2 hrs by sandwich ELISA; format: cell-based
In short: (§2)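 For cytokine kinetics, BALB/c mouse splenocytes were treated in vitro with glycolipid at 1000 ng/mL. Culture supernatants were sampled at 2, 12 and 24 h, and IL-4 and IFN-γ were quantified.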

Mus musculus [7] = organism: Mus musculus; experiment: Binding affinity to CD1D in Balb/c mouse splenocytes assessed as increase in IL-4 production at 1000 ng/ml up to 24 hrs by sandwich ELISA; format: cell-based; in short: as §2
Mus musculus [8] = organism: Mus musculus; experiment: Binding affinity to CD1D in Balb/c mouse splenocytes assessed as increase in IFN-gamma production at 1000 ng/ml up to 12 hrs by sandwich ELISA; format: cell-based; in short: as §2
Mus musculus [9] = organism: Mus musculus; experiment: Binding affinity to CD1D in Balb/c mouse splenocytes assessed as increase in IFN-gamma production at 1000 ng/ml at 24 hrs by sandwich ELISA; format: cell-based; in short: as §2
[10] = molecular target: T1, Antigen-presenting glycoprotein CD1d (Homo sapiens) (UniProt P15813); experiment: Binding affinity to CD1D (unknown origin) assessed as increase in IL-2 production at 100 ng/ml preincubated for 16 hrs followed by Valpha-14 Vbeta-8.2 DN3A4-1.2(1.2) iNKT hybridoma cells addition to compound-CD1D mixture measured after 16 hrs by sandwich ELISA
T1 sequence (whole entry): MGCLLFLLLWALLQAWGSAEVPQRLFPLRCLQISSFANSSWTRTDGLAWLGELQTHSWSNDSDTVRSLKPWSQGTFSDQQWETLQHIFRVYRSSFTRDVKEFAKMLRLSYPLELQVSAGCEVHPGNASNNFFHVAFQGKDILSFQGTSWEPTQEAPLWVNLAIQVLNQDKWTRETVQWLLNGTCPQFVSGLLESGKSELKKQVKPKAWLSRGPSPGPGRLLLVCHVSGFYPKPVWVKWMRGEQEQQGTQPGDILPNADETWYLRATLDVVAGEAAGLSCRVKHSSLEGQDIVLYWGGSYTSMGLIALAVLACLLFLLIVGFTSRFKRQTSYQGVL
In short: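 Glycolipid incubated with CD1d protein for 16 h, then exposed to Vα14 Vβ8.2 DN3A4–1.2 (1.2) iNKT hybridoma cells; IL-2 secreted into the medium quantified.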

Mus musculus [11] = experiment: Stimulation of IFN-gamma production in Balb/c mouse at 1 ug, iv after 2 to 48 hrs by sandwich ELISA; format: functional, organism-based
In short: (§3)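 BALB/c mice received glycolipid intravenously, 1 μg per animal. IFN-γ and IL-4 expression was then measured in vivo.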

Mus musculus [12] = experiment: Stimulation of IL-4 production in Balb/c mouse at 1 ug, iv after 2 to 48 hrs by sandwich ELISA; format: functional, organism-based; in short: as §3
Mus musculus [13] = organism: Mus musculus; experiment: Binding affinity to CD1D in Balb/c mouse splenocytes assessed as increase in IFN-gamma production at 1000 ng/ml after 48 hrs by sandwich ELISA; format: cell-based

| SMILES | solubility [1] | Activity [2] | Activity (Mus musculus [3]) | Activity (T-cell) | Activity (Mus musculus [4]) | Activity (Mus musculus [5]) | Activity (Mus musculus [6]) | Activity (Mus musculus [7]) | Activity (Mus musculus [8]) | Activity (Mus musculus [9]) | Activity [10] | Activity (Mus musculus [11]) | Activity (Mus musculus [12]) | Activity (Mus musculus [13]) |
| --- | --- | --- | --- | --- | --- | --- | --- | --- | --- | --- | --- | --- | --- | --- |
| CCCCCCCCCCCCCC[C@@H](O)[C@@H](O)[C@H](CO[C@H]1O[C@H](CO)[C@H](O)[C@H](O)[C@H]1O)n1cc(COCCCCCCCCCCCCOCc2ccccc2)nn1 | soluble | Non-toxic | Active | Dose-dependent effect |  |  |  |  |  |  |  |  |  |  |
| CCCCCCCCCCCCCC[C@@H](O)[C@@H](O)[C@H](CO[C@H]1O[C@H](CO)[C@H](O)[C@H](O)[C@H]1O)n1cc(COCCCCCCCCCCCCOCCCCOCc2ccccc2)nn1 | soluble | Non-toxic | Active | Dose-dependent effect | Active | Active | Active | inactive | inactive | Active | Active | inactive | inactive |  |
| CCCCCCCCCCCCCC[C@@H](O)[C@@H](O)[C@H](CO[C@H]1O[C@H](CO)[C@H](O)[C@H](O)[C@H]1O)n1cc(COCCCCCCCCCCOCc2ccccc2)nn1 | soluble | Non-toxic | Active | Dose-dependent effect |  |  |  |  |  |  |  |  |  |  |
| CCCCCCCCCCCCCC[C@@H](O)[C@@H](O)[C@H](CO[C@H]1O[C@H](CO)[C@H](O)[C@H](O)[C@H]1O)n1cc(COCCCCCCCCCCCCOCCCCCCOCc2ccccc2)nn1 | soluble | Non-toxic | Active | Dose-dependent effect | Active | Active | Active | inactive | inactive | Active | Active | inactive | inactive |  |
| CCCCCCCCCCCCCC[C@@H](O)[C@@H](O)[C@H](CO[C@H]1O[C@H](CO)[C@H](O)[C@H](O)[C@H]1O)n1cc(COCCCCCCCCCCCCOCCOCc2ccccc2)nn1 | soluble | Non-toxic | Active | Dose-dependent effect |  |  |  |  |  |  |  |  |  | Active |
| CCCCCCCCCCCCCC[C@@H](O)[C@@H](O)[C@H](CO[C@H]1O[C@H](CO)[C@H](O)[C@H](O)[C@H]1O)n1cc(COCCCCCCCCOCc2ccccc2)nn1 | soluble | Non-toxic | Active | Dose-dependent effect |  |  |  |  |  |  |  | Active | Active |  |
| CCCCCCCCCCCCCCCCCCCCCCCCCC(=O)N[C@@H](CO[C@H]1O[C@H](CO)[C@H](O)[C@H](O)[C@H]1O)[C@H](O)[C@H](O)CCCCCCCCCCCCCC [RGI-7000] |  | Non-toxic | Active |  | Active | Active | Active | Active | Active | Active | Active | Active | Active |  |
| CCCCCCCCCCCCCC[C@@H](O)[C@@H](O)[C@H](CO[C@H]1O[C@H](CO)[C@H](O)[C@H](O)[C@H]1O)n1cc(COCCCCCCOCc2ccccc2)nn1 | soluble | Non-toxic | Active | Dose-dependent effect |  |  |  |  |  |  |  |  |  | Active |
| CCCCCCCCCCCCCC[C@@H](O)[C@@H](O)[C@H](CO[C@H]1O[C@H](CO)[C@H](O)[C@H](O)[C@H]1O)n1cc(COCCOCc2ccccc2)nn1 | soluble | Non-toxic | inactive | Dose-dependent effect |  |  |  |  |  |  |  |  |  |  |
| CCCCCCCCCCCCCC[C@@H](O)[C@@H](O)[C@H](CO[C@H]1O[C@H](CO)[C@H](O)[C@H](O)[C@H]1O)n1cc(COCCCCOCc2ccccc2)nn1 | soluble | Non-toxic | Active | Dose-dependent effect |  |  |  |  |  |  |  |  |  |  |

Source: ChEMBL document CHEMBL3797161, “Design, Synthesis, and Immunological Evaluation of Benzyloxyalkyl-Substituted 1,2,3-Triazolyl α-GalCer Analogues” (ACS Med Chem Lett, 2016)
